In ChEMBL document CHEMBL1125880, “Structure-activity relationship of miltirone, an active central benzodiazepine receptor ligand isolated from Salvia miltiorrhiza Bunge (Danshen)” (J Med Chem, 1991):

Tests used:
[1] = target: GABA-A receptor; anion channel; assay: Potency related to miltirone (1) at the central benzodiazepine receptor was determined using [3H]flunitrazepam as radioligand; type: protein-complex assay
Outline: (§1)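 Calf cerebral cortical membranes incubated 45 min at 0 °C with [³H]flunitrazepam (1 nM) in 50 mM Tris-HCl pH 7.4, final volume 500 μL. Terminated by dilution with ice-cold buffer, rapid GF/B filtration and washes; filter radioactivity counted by liquid scintillation. Nonspecific binding defined with 10 μM diazepam. IC50 = concentration giving 50% inhibition of specific binding; mean ± SD of (n) determinations in duplicate. Unstable compounds tested immediately after preparation.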

[2] = target: GABA-A receptor; anion channel; assay: inhibition of [3H]flunitrazepam binding to GABA-A central Benzodiazepine receptor of bovine cerebral cortex membrane; type: tissue-based, Bos taurus; outline: as §1

SMILES | IC50 [1] | IC50 [2]
CC(C)C1=Cc2ccc3c(c2C(=O)C1=O)CCCCCC3 | 0.31 µM | –
CC1=CCCc2c1ccc1c2C(=O)C(=O)C(C(C)C)=C1 | – | 4.4 µM
CC(C)C1=Cc2cccc(C(=O)O)c2C(=O)C1=O | 4.3 µM | –
CC(C)C1=Cc2ccccc2C(=O)C1=O | > 50 µM | –
CC(C)C1=Cc2ccc3c(c2C(=O)C1=O)CC[C@@H](O)[C@]3(C)O | 17 µM | –
CC(C)C1=Cc2ccc3c(c2C(=O)C1=O)CCCC3(C)O (stereo not drawn) | 2 µM | –
CC1=Cc2ccc3c(c2C(=O)C1=O)CCCC3(C)C | 0.4 µM | –
CC(C)C1=Cc2ncc3c(c2C(=O)C1=O)CCCC3 | 9.1 µM | –
CC(C)C1=Cc2cc3c4c(c2C(=O)C1=O)CCCC4CC3 (stereo not drawn) | 0.05 µM | –
CC(C)C1=Cc2ccc3c(c2C(=O)C1=O)CCCC3 | 0.9 µM | –
CC1(C)CCCc2c1ccc1c2C(=O)C(=O)C=C1 | 10 µM | –
CC(C)C1=Cc2ccc3c(c2C(=O)C1=O)CC[C@H](O)[C@]3(C)O | 15 µM | –
O=C1C=Cc2ccc3c(c2C1=O)CCCC3 | – | 20 µM
CCN(CC)C(=O)c1cccc2c1C(=O)C(=O)C(C(C)C)=C2 | > 30 µM | –
CC(C)C1=Cc2ccc3c(c2C(=O)C1=O)CCCC3(C)C [MILTIRONE] | 0.3 µM | –
CC(C)C1=CC2=C(CCCC2)C(=O)C1=O | > 140 µM | –
Cc1cc2ccc3c(c2oc1=O)CCCC3 | > 40 µM | –
C=Cc1cccc2c1C(=O)C(=O)C(C(C)C)=C2 | – | > 40 µM
CCc1cccc2c1C(=O)C(=O)C(C(C)C)=C2 | > 200 µM | –
CC(C)C1=Cc2ccc3c(c2C(=O)C1=O)CCCC(=O)N3 | 0.32 µM | –
CC(C)C1=Cc2ccc3c(c2C(=O)C1=O)CCCC3=O | 0.56 µM | –
CC(C)C1=Cc2cccc(-c3ccccc3)c2C(=O)C1=O | – | 20 µM
CC(C)C1=Cc2ccc3c(c2C(=O)C1=O)CCCCC3 | 0.23 µM | –
